Reference: ChEMBL document CHEMBL1275447 (Antimicrob Agents Chemother, 2008)
≈ marks a conversion by molar mass, not a printed value. Calls of active or inactive are those of the source. The calls are words filed in the database; no cut-off is given here.

Tests used:
Pseudomonas aeruginosa [1] = assay: Antibacterial activity against Pseudomonas aeruginosa isolate 993 by microdilution method; format: functional
Pseudomonas aeruginosa [2] = assay: Antibacterial activity against Pseudomonas aeruginosa isolate 886 by microdilution method; format: functional
Pseudomonas aeruginosa [3] = assay: Antibacterial activity against Pseudomonas aeruginosa isolate 935 by microdilution method; format: functional
Procedure, shortened: (§1)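 CLSI broth microdilution in cation-adjusted Mueller-Hinton broth (20–25 mg/liter Ca, 10–12.5 mg/liter Mg). Standard inoculum 10⁵ CFU/ml, incubated in ambient air. Clinical hospital isolates.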

Pseudomonas aeruginosa [4] = assay: Antibacterial activity against Pseudomonas aeruginosa isolate 1036 by microdilution method; format: functional
Pseudomonas aeruginosa [5] = assay: Antibacterial activity against Pseudomonas aeruginosa isolate 1060 by microdilution method; format: functional; procedure, shortened: as §1
Pseudomonas aeruginosa [6] = assay: Antibacterial activity against Pseudomonas aeruginosa isolate 927 by microdilution method; format: functional
[7] = fT>MIC in human infected with Pseudomonas aeruginosa isolate 886 at 500 mg administered as 1 hr infusion; format: functional
[8] = fT>MIC in human infected with Pseudomonas aeruginosa isolate 1050 at 500 mg administered as 1 hr infusion; format: functional
[9] = fT>MIC in human infected with Pseudomonas aeruginosa isolate 936 at 500 mg administered as 1 hr infusion; format: functional
[10] = fT>MIC in human infected with Pseudomonas aeruginosa isolate 1029 at 500 mg administered as 4 hr infusion; format: functional
[11] = fT>MIC in human infected with Pseudomonas aeruginosa isolate 1055 at 500 mg administered as 4 hr infusion; format: functional
[12] = fT>MIC in human infected with Pseudomonas aeruginosa isolate 1082 at 500 mg administered as 4 hr infusion; format: functional
[13] = fT>MIC in human infected with Pseudomonas aeruginosa isolate 906 at 500 mg administered as 4 hr infusion; format: functional
[14] = fT>MIC in human infected with Pseudomonas aeruginosa isolate 979 at 500 mg administered as 4 hr infusion; format: functional
[15] = fT>MIC in human infected with Pseudomonas aeruginosa isolate 1058 at 500 mg administered as 4 hr infusion; format: functional
[16] = fT>MIC in human infected with Pseudomonas aeruginosa isolate 931 at 500 mg administered as 4 hr infusion; format: functional
[17] = fT>MIC in human infected with Pseudomonas aeruginosa isolate 1050 at 500 mg administered as 4 hr infusion; format: functional
[18] = fT>MIC in human infected with Pseudomonas aeruginosa isolate 1006 at 500 mg administered as 4 hr infusion; format: functional
[19] = fT>MIC in neutropenic mouse infected with Pseudomonas aeruginosa isolate 993 at 500 mg administered as 1 hr infusion; format: functional
Procedure, shortened: (§2)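 Free-drug time above MIC simulated from one-compartment mouse serum PK (25.2% protein binding). The mice were cyclophosphamide-neutropenic and uranyl nitrate-renally impaired. Regimen was subcutaneous 10, 15, 2.5, 1.25, 0.5, 0.25 mg/kg at 0, 0.5, 2.5, 4, 5.5, 7 h, repeated every 8 h over 24 h.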

[20] = fT>MIC in neutropenic mouse infected with Pseudomonas aeruginosa isolate 1055 at 500 mg administered as 1 hr infusion; format: functional; procedure, shortened: as §2
[21] = fT>MIC in neutropenic mouse infected with Pseudomonas aeruginosa isolate 1062 at 500 mg administered as 1 hr infusion; format: functional; procedure, shortened: as §2
[22] = fT>MIC in neutropenic mouse infected with Pseudomonas aeruginosa isolate 935 at 500 mg administered as 1 hr infusion; format: functional; procedure, shortened: as §2
[23] = fT>MIC in neutropenic mouse infected with Pseudomonas aeruginosa isolate 1082 at 500 mg administered as 1 hr infusion; format: functional; procedure, shortened: as §2
[24] = fT>MIC in neutropenic mouse infected with Pseudomonas aeruginosa isolate 979 at 500 mg administered as 1 hr infusion; format: functional; procedure, shortened: as §2
[25] = fT>MIC in neutropenic mouse infected with Pseudomonas aeruginosa isolate 1036 at 500 mg administered as 1 hr infusion; format: functional
[26] = fT>MIC in neutropenic mouse infected with Pseudomonas aeruginosa isolate 869 at 500 mg administered as 4 hr infusion; format: functional
Procedure, shortened: (§3)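 Mouse fT>MIC was modelled with first-order one-compartment serum PK and 25.2% binding. Mice were neutropenic (cyclophosphamide) with uranyl nitrate renal impairment. Subcutaneous doses were 5.5, 2.25, 4.5, 4.5, 4.5, 4.5, 0.75, 0.375 mg/kg at 0, 0.5, 1.5, 2.5, 3.5, 4.5, 6, 7.5 h per 8-h interval over 24 h.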

[27] = fT>MIC in neutropenic mouse infected with Pseudomonas aeruginosa isolate 1055 at 500 mg administered as 4 hr infusion; format: functional; procedure, shortened: as §3
[28] = fT>MIC in neutropenic mouse infected with Pseudomonas aeruginosa isolate 1082 at 500 mg administered as 4 hr infusion; format: functional; procedure, shortened: as §3
[29] = fT>MIC in neutropenic mouse infected with Pseudomonas aeruginosa isolate 979 at 500 mg administered as 4 hr infusion; format: functional; procedure, shortened: as §3
[30] = fT>MIC in neutropenic mouse infected with Pseudomonas aeruginosa isolate 1036 at 500 mg administered as 4 hr infusion; format: functional; procedure, shortened: as §3
[31] = fT>MIC in neutropenic mouse infected with Pseudomonas aeruginosa isolate 1058 at 500 mg administered as 4 hr infusion; format: functional; procedure, shortened: as §3
[32] = fT>MIC in neutropenic mouse infected with Pseudomonas aeruginosa isolate 931 at 500 mg administered as 4 hr infusion; format: functional; procedure, shortened: as §3
[33] = fT>MIC in neutropenic mouse infected with Pseudomonas aeruginosa isolate 1006 at 500 mg administered as 4 hr infusion; format: functional
[34] = Tmax in Pseudomonas aeruginosa ATCC 27853 infected neutropenic ICR mouse at 10 mg/kg, sc administered as single dose 2 hrs postinfection by HPLC; format: ADME, organism-based; set-up: dose 10 mg/kg, route subcutaneous; conditions: in vivo
Procedure, shortened: (§4)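 Neutropenic mice (cyclophosphamide ip 150 and 100 mg/kg, 4 and 1 days before inoculation) with uranyl nitrate 5 mg/kg ip 3 days before, for renal impairment. Thigh infection with ATCC 27853 at 10⁶ CFU/ml, 0.1 ml per thigh. Single sc doses 2 h later. Intracardiac blood from 6–12 mice per time point, eight time points over 4 h. Serum assayed by HPLC (linear 0.5–40 μg/ml). One-compartment first-order fit.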

[35] = AUC (0 to 24 hrs) in Pseudomonas aeruginosa ATCC 27853 infected neutropenic ICR mouse at 10 mg/kg, sc administered as single dose 2 hrs postinfection; format: ADME, organism-based; set-up: time < 24 hr, dose 10 mg/kg, route subcutaneous; conditions: plasma; procedure, shortened: as §4
[36] = Elimination rate constant in Pseudomonas aeruginosa ATCC 27853 infected neutropenic ICR mouse at 150 mg/kg, sc administered as single dose 2 hrs postinfection; format: ADME, organism-based; set-up: dose 150 mg/kg, route subcutaneous; conditions: in vivo; procedure, shortened: as §4
[37] = Cmax in Pseudomonas aeruginosa ATCC 27853 infected neutropenic ICR mouse at 500 mg administered as 1 hr infusion; format: ADME, organism-based; set-up: dose 500 mg; conditions: in vivo, iv
[38] = AUC in Pseudomonas aeruginosa ATCC 27853 infected neutropenic ICR mouse at 500 mg administered as 1 hr infusion; format: ADME, organism-based; conditions: plasma, iv
[39] = AUC in healthy human at 500 mg administered as 4 hr infusion; format: ADME, organism-based; conditions: plasma, iv
Pseudomonas aeruginosa [40] = assay: Antibacterial activity against Pseudomonas aeruginosa isolate at 8 to 16 ug/ml after 24 hrs; format: functional, organism-based
Pseudomonas aeruginosa [41] = assay: Antibacterial activity against Pseudomonas aeruginosa isolate 1060 by fractionation study; format: functional

C[C@@H](O)[C@H]1C(=O)N2C(C(=O)O)=C(S[C@@H]3CN[C@H](CNS(N)(=O)=O)C3)[C@H](C)[C@H]12 [DORIPENEM]
MIC (Pseudomonas aeruginosa [1]): 0.125 µg/mL (≈ 0.297 µM) | MIC (Pseudomonas aeruginosa [2]): 0.25 µg/mL (≈ 0.595 µM) | MIC (Pseudomonas aeruginosa [3]): 1 µg/mL (≈ 2.38 µM) | MIC (Pseudomonas aeruginosa [4]): 2 µg/mL (≈ 4.76 µM) | MIC (Pseudomonas aeruginosa [5]): 4 µg/mL (≈ 9.51 µM) | MIC (Pseudomonas aeruginosa [6]): 16 µg/mL (≈ 38 µM) | fT>MIC [7]: 90% | fT>MIC [8]: 27.5% | fT>MIC [9]: 17.5% | fT>MIC [10]: 100% | fT>MIC [11]: 95% | fT>MIC [12]: 80% | fT>MIC [13]: 65% | fT>MIC [14]: 65% | fT>MIC [15]: 65% | fT>MIC [16]: 55% | fT>MIC [17]: 55% | fT>MIC [18]: 0% | fT>MIC [19]: 100% | fT>MIC [20]: 75% | fT>MIC [21]: 75% | fT>MIC [22]: 55% | fT>MIC [23]: 55% | fT>MIC [24]: 42.5% | fT>MIC [25]: 42.5% | fT>MIC [26]: 100% | fT>MIC [27]: 95% | fT>MIC [28]: 82.5% | fT>MIC [29]: 70% | fT>MIC [30]: 70% | fT>MIC [31]: 70% | fT>MIC [32]: 52.5% | fT>MIC [33]: 0% | Tmax [34]: 15 min | AUC(0-t) at 24 h [35]: 13500 ng·h/mL | k el at 2 h [36]: 0.000433 s⁻¹ | Cmax [37]: 28400 ng/mL | AUC at 1 h [38]: 37600 ng·h/mL | AUC at 4 h [39]: 32400 ng·h/mL | Activity (Pseudomonas aeruginosa [40]): inactive | MIC (Pseudomonas aeruginosa [41]): 2.75 µg/mL (≈ 6.54 µM)
